Converted amounts (≈) assume the structure as drawn.

Holding throughout (assay type): functional
For test [1], the system named is Mycobacterium tuberculosis. The experiment in a line: Antimicrobial activity against Mycobacterium tuberculosis 8C7 harboring embB445 CAG-CGG(Gln-Arg) mutation in embCAB gene after 4 weeks by Bactec 460TB method. In a few lines: (§1)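 EMB MIC by radiometric Bactec 460TB liquid method for clones from strain 210. The clones were selected on 7H10 containing 8, 16 or 32 µg/ml EMB final (~10^9 cells plated, 37°C, 4 weeks), then subcultured in 7H9 without EMB before MIC testing. embCAB was genotyped.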

In test [2] the test system is Mycobacterium tuberculosis. The experiment in a line: Antimicrobial activity against Mycobacterium tuberculosis 16C16 harboring embB1024 GAC-AAC(Asp-Asn) mutation in embCAB gene after 4 weeks by Bactec 460TB method. In a few lines:
as §1

The test system of test [3] is Mycobacterium tuberculosis. The experiment in a line: Antimicrobial activity against Mycobacterium tuberculosis 32C1 harboring embB445 CAG-CGG(Gln-Arg) mutation in embCAB gene after 4 weeks by 7H agar proportion method. The gist of the method: (§2)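 EMB MIC by 7H10 agar proportion for clones selected from M. tuberculosis strain 210. About 10^9 cells from liquid culture (OD600 ~1.5, resuspended in 7H9) were plated on 7H10 with EMB at 8, 16 or 32 µg/ml final, incubated 37°C for 4 weeks. Colonies were subcultured in EMB-free 7H9 before testing, and embCAB was genotyped.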

The subject of test [4] is Mycobacterium tuberculosis. The experiment in a line: Antimicrobial activity against Mycobacterium tuberculosis 32C4 harboring embB497 CAG-CGG(Gln-Arg) mutation in embCAB gene after 4 weeks by Bactec 460TB method.
Test [5] relates to Mycobacterium tuberculosis. The experiment in a line: Antimicrobial activity against Mycobacterium tuberculosis NJT210TGC harboring embB406 GGC-TGC(Gly-Cys) mutation in embB gene after 4 weeks. The gist of the method:
(§3)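 Isogenic embB mutants made by allelic exchange in strain 210. PCR-built fragments carried the codon of interest; double-crossover colonies were screened by molecular beacon assay and confirmed by direct embB sequencing. MICs of EMB, INH and RIF were determined by radiometric Bactec 460TB and 7H10 agar proportion, alongside parent 210.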

Test [6] deals with Mycobacterium tuberculosis. The experiment in a line: Antimicrobial activity against Mycobacterium tuberculosis harboring mutation in embB306 gene after 4 weeks.
Test [7] deals with Mycobacterium tuberculosis. The experiment in a line: Antimicrobial activity against Mycobacterium tuberculosis 8C5 harboring embC13 CGG-CTG(Arg-Leu) mutation in embCAB gene after 4 weeks by 7H agar proportion method. In a few lines:
as §2

Test [8] has as its system Mycobacterium tuberculosis. The experiment in a line: Antimicrobial activity against Mycobacterium tuberculosis 32C1 harboring embB445 CAG-CGG(Gln-Arg) mutation in embCAB gene after 4 weeks by Bactec 460TB method. The gist of the method:
as §1

Test [9] concerns Mycobacterium tuberculosis. The experiment in a line: Antimicrobial activity against Mycobacterium tuberculosis NJT210TCC harboring embB406 GGC-TCC(Gly-Ser) mutation in embB gene after 4 weeks. In a few lines: as §3
Test [10] deals with Mycobacterium tuberculosis. The experiment in a line: Antimicrobial activity against Mycobacterium tuberculosis NJT210CGG harboring embB497 CAG-CGG(Gln-Arg) mutation in embB gene after 4 weeks. The gist of the method:
as §3

Test [11] has as its system Mycobacterium tuberculosis. The experiment in a line: Antimicrobial activity against Mycobacterium tuberculosis 32C3 harboring embB497 CAG-CGG(Gln-Arg) mutation in embCAB gene after 4 weeks by Bactec 460TB method. In a few lines: as §1
The subject of test [12] is Mycobacterium tuberculosis. The experiment in a line: Antimicrobial activity against Mycobacterium tuberculosis 16C16 harboring embB1024 GAC-AAC(Asp-Asn) mutation in embCAB gene after 4 weeks by 7H agar proportion method. The gist of the method: as §2
For test [13], the system named is Mycobacterium tuberculosis. The experiment in a line: Antimicrobial activity against Mycobacterium tuberculosis NJT210GAC harboring embB406 GGC-GAC(Gly-Asp) mutation in embB gene after 4 weeks. In a few lines:
as §3

The test system of test [14] is Mycobacterium tuberculosis. The experiment in a line: Antimicrobial activity against Mycobacterium tuberculosis 16C7 harboring embB445 CAG-CGG(Gln-Arg) mutation in embCAB gene after 4 weeks by Bactec 460TB method. In a few lines: as §1
Test [15] deals with Mycobacterium tuberculosis. The experiment in a line: Antimicrobial activity against Mycobacterium tuberculosis 8C5 harboring embC13 CGG-CTG(Arg-Leu) mutation in embCAB gene after 4 weeks by Bactec 460TB method. The gist of the method: as §1
Test [16] deals with Mycobacterium tuberculosis. The experiment in a line: Antimicrobial activity against Mycobacterium tuberculosis 8C7 harboring embB445 CAG-CGG(Gln-Arg) mutation in embCAB gene after 4 weeks by 7H agar proportion method. The gist of the method: as §2
Test [17] has as its system Mycobacterium tuberculosis. The experiment in a line: Antimicrobial activity against Mycobacterium tuberculosis 16C9 harboring embB497 CAG-CGG(Gln-Arg) mutation in embCAB gene after 4 weeks by Bactec 460TB method. The gist of the method: as §1
Test [18] concerns Mycobacterium tuberculosis. The experiment in a line: Antimicrobial activity against Mycobacterium tuberculosis 16C15 harboring embB497 CAG-CGG(Gln-Arg) mutation in embCAB gene after 4 weeks by Bactec 460TB method. The gist of the method: as §1
The subject of test [19] is Mycobacterium tuberculosis. The experiment in a line: Antimicrobial activity against Mycobacterium tuberculosis 16C14 harboring embB445 CAG-CGG(Gln-Arg) mutation in embCAB gene after 4 weeks by Bactec 460TB method. In a few lines: as §1
For test [20], the system named is Mycobacterium tuberculosis. The experiment in a line: Antimicrobial activity against Mycobacterium tuberculosis NJT210GCC harboring embB406 GGC-GCC(Gly-Ala) mutation in embB gene after 4 weeks. In a few lines: as §3
For test [21], the system named is Mycobacterium tuberculosis. The experiment in a line: Antimicrobial activity against Mycobacterium tuberculosis 16C14 harboring embB445 CAG-CGG(Gln-Arg) mutation in embCAB gene after 4 weeks by 7H agar proportion method. The gist of the method:
as §2

The subject of test [22] is Mycobacterium tuberculosis. The experiment in a line: Antimicrobial activity against Mycobacterium tuberculosis 16C11 harboring embB397 CCG-TCG(Pro-Ser) mutation in embCAB gene after 4 weeks by Bactec 460TB method. In a few lines:
as §1

Test [23] concerns Mycobacterium tuberculosis. The experiment in a line: Antimicrobial activity against Mycobacterium tuberculosis 32C2 harboring embB497 CAG-CGG(Gln-Arg) mutation in embCAB gene after 4 weeks by Bactec 460TB method. In a few lines: as §1
Test [24] has as its system Mycobacterium tuberculosis. The experiment in a line: Antimicrobial activity against Mycobacterium tuberculosis 16C11 harboring embB397 CCG-TCG(Pro-Ser) mutation in embCAB gene after 4 weeks by 7H agar proportion method. The gist of the method: as §2
The test system of test [25] is Mycobacterium tuberculosis. The experiment in a line: Antimicrobial activity against Mycobacterium tuberculosis 32C5 harboring embB324 GGC-CGC(Gly-Arg) mutation in embCAB gene after 4 weeks by 7H agar proportion method. In a few lines:
as §2

In test [26] the test system is Mycobacterium tuberculosis. The experiment in a line: Antimicrobial activity against Mycobacterium tuberculosis 32C5 harboring embB324 GGC-CGC(Gly-Arg) mutation in embCAB gene after 4 weeks by Bactec 460TB method. The gist of the method:
as §1

Take `CC[C@@H](CO)NCCN[C@@H](CC)CO` [ETHAMBUTOL]: the minimal inhibitory concentration (MIC) in test [1] is 2 mg/L (≈ 9.79 µM); in test [2], 3 mg/L (≈ 14.7 µM); in [3], 6 mg/L (≈ 29.4 µM); in test [4] it was 4 mg/L (≈ 19.6 µM); in test [5], 7 mg/L (≈ 34.3 µM); in test [6] it was >20 mg/L. Moreover, the minimal inhibitory concentration (MIC) in [7] came to 8 mg/L (≈ 39.2 µM); in [8], 2 mg/L (≈ 9.79 µM); in test [9], 6 mg/L (≈ 29.4 µM); in test [10] it was 12 mg/L (≈ 58.7 µM); in test [11], 12 mg/L (≈ 58.7 µM); in test [12], 8 mg/L (≈ 39.2 µM). Moreover, the minimal inhibitory concentration (MIC) in test [13] came to 7 mg/L (≈ 34.3 µM); in [14] it was 8 mg/L (≈ 39.2 µM); in [15], 4 mg/L (≈ 19.6 µM); in test [16] it was 4 mg/L (≈ 19.6 µM); in test [17] it was 12 mg/L (≈ 58.7 µM); in [18], 12 mg/L (≈ 58.7 µM). The minimum inhibitory concentration (MIC) in test [19] amounted to 8 mg/L (≈ 39.2 µM); in test [20], 7 mg/L (≈ 34.3 µM); in [21] it was 16 mg/L (≈ 78.3 µM); in test [22], 5 mg/L (≈ 24.5 µM); in [23], 12 mg/L (≈ 58.7 µM); in test [24], 8 mg/L (≈ 39.2 µM). Moreover, the MIC in [25] and in [26] was 8 mg/L (≈ 39.2 µM) throughout.
In the case of `NNC(=O)c1ccncc1` [ISONIAZID], the MIC in test [5], in test [9], in [10], in test [13] and in [20] was 0.05 mg/L (≈ 0.365 µM) throughout.
As to `CO[C@H]1/C=C/O[C@@]2(C)Oc3c(C)c(O)c4c(O)c(c(/C=N/N5CCN(C)CC5)c(O)c4c3C2=O)NC(=O)/C(C)=C\C=C\[C@H](C)[C@H](O)[C@@H](C)[C@@H](O)[C@@H](C)[C@H](OC(C)=O)[C@@H]1C` [RIFAMPIN], the MIC in [5], in test [9], in test [10], in test [13] and in test [20] was 0.05 mg/L (≈ 0.0608 µM) each time.

The record behind these values is ChEMBL document CHEMBL1212742 (2010).
